Experimental data published in ChEMBL document CHEMBL1129623, “Effects of multidrug resistance (MDR1) P-glycoprotein expression levels and coordination metal on the cytotoxic potency of multidentate (N4O2) (ethylenediamine)bis[propyl(R-benzylimino)]metal(III) cations” (1996).
The source made the active and inactive calls. The calls are words filed in the database; no cut-off is given here.

Assays:
[1] = tested on: KB; test: Compound was tested for coefficient of variation percent on R-ENBPI Fe(III) complex in multi drug resistant (KB-8-5) cells; NA=not applicable; format: functional, cell-based; settings: Homo sapiens
Method in brief: (§1)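 KB-8-5 multidrug-resistant cells were kept drug-free for 96 h, then plated at 5000/well in 5% FBS medium and allowed 4 h to recover. Complexes were added in triplicate up to 100 μM for 72 h at 37 °C. Survival was read by SRB staining (490–450 nm) relative to vehicle. LC50 came from a sigmoid fit with Smin fixed at zero, giving CV% and dependency statistics.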

[2] = tested on: KB 3-1; test: Compound was tested for cytotoxic lethal concentration on R-ENBPI […] complexs in human drug sensitive (KB-3-1)cells parentheses value indicates SEM; format: functional; settings: read-out: LC50 (the source's name)
Method in brief: (§2)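 Parental KB-3-1 human epidermal carcinoma cells, no immunodetectable P-glycoprotein, 5000/well in 5% FBS medium, 4 h recovery. Complex was added in triplicate wells up to 100 μM, 72 h at 37 °C, 5% CO2. Cells were TCA-fixed and stained with 0.4% SRB, dye dissolved in 10 mM Tris, A490–450. LC50 was from a sigmoid fit of survival versus vehicle control, Smin constrained to zero.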

[3] = tested on: KB 3-1; test: Compound was tested for cytotoxic lethal concentration on R-ENBPI In(III) complexs in human drug sensitive (KB-3-1)cells. parentheses value indicates SEM; format: functional; settings: read-out: LC50 (the source's name); method in brief: as §2
[4] = tested on: KB; test: Compound was tested for dependency on R-ENBPI Fe(III) complex in multi drug resistant (KB-8-5) cells; NA=not applicable; format: functional, cell-based; settings: Homo sapiens; method in brief: as §1
[5] = tested on: KB 3-1; test: Compound was tested for dependency on R-ENBPI Ga(III) complexs in human drug sensitive (KB-3-1)cells.; format: functional
Method in brief: (§3)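 KB-3-1 cells were plated at 5000/well in 5% FBS medium and allowed 4 h to recover. Complexes were added in triplicate at concentrations up to 100 μM, then incubated 72 h at 37 °C, 5% CO2. Cells were TCA-fixed and stained with SRB, read at 490–450 nm, and expressed as % of vehicle control. A sigmoid fit with Smin constrained to zero gave LC50 and fit dependencies.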

[6] = tested on: KB 3-1; test: Compound was tested for dependency on R-ENBPI Al(III) complexs in human drug sensitive (KB-3-1)cells.; format: functional; method in brief: as §3
[7] = tested on: KB; test: Compound was tested for cytotoxic lethal concentration on R-ENBPI Al(III) complex in multi drug resistant (KB-8-5)cells.; format: functional; settings: Homo sapiens, read-out: LC50 (the source's name)
Method in brief: (§4)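 KB-8-5 cells are colchicine-selected and express modest MDR1 P-glycoprotein. They were kept in drug-free medium for 96 h, then plated at 5000/well in 5% FBS medium and allowed 4 h recovery. Complex was added in triplicate up to 100 μM, with 72 h at 37 °C, 5% CO2. Read-out was SRB staining after TCA fixation, A490–450. LC50 came from a sigmoid fit (Smin=0) of survival relative to vehicle. Values ≥100 μM were not fitted.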

[8] = tested on: KB 3-1; test: (§5) Compound was tested for dependency on R-ENBPI Fe(III) complex in human drug sensitive (KB-3-1)cells.; format: functional; method in brief: as §3
[9] = tested on: KB 3-1; test: Compound was tested for cytotoxic lethal concentration on R-ENBPI Al(III) complexs in human drug sensitive (KB-3-1)cells; format: functional; settings: read-out: LC50 (the source's name); method in brief: as §2
[10] = tested on: KB; test: Compound was tested for dependency on R-ENBPI Al(III) complex in multi drug resistant (KB-8-5)cells.; format: functional, Homo sapiens; method in brief: as §1
[11] = tested on: KB; test: Compound was tested for cytotoxic lethal concentration on R-ENBPI Ga(III) complex in multi drug resistant (KB-8-5)cells.; format: functional; settings: Homo sapiens, read-out: LC50 (the source's name); method in brief: as §4
[12] = tested on: KB; test: Compound was tested for dependency on R-ENBPI In(III) complex in multi drug resistant (KB-8-5)cells.; format: functional, Homo sapiens; method in brief: as §1
[13] = tested on: KB; test: Compound was tested for cytotoxic lethal concentration on R-ENBPI In(III) complex in multi drug resistant (KB-8-5)cells.; format: functional; settings: Homo sapiens, read-out: LC50 (the source's name); method in brief: as §4
[14] = tested on: KB; test: Compound was tested for cytotoxic lethal concentration on R-ENBPI Fe(III) complex in multi drug resistant (KB-8-5)cells.; format: functional; settings: Homo sapiens, read-out: LC50 (the source's name); method in brief: as §4
[15] = tested on: KB 3-1; test: Compound was tested for dependency on R-ENBPI In(III) complexs in human drug sensitive (KB-3-1)cells.; format: functional; method in brief: as §3
[16] = tested on: KB 3-1; test: as §5; format: functional; settings: read-out: LC50 (the source's name)
Method in brief: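 Parameter dependency from the sigmoid fit S={(Smax−Smin)/[1+(C/LC50)^γ]}+Smin of KB-3-1 SRB survival data: 72 h exposure, triplicate wells, up to 100 μM, Smin constrained to zero. It is used to judge overparameterization of the fitted curve.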

[17] = tested on: KB; test: Compound was tested for dependency on R-ENBPI Ga(III) complex in […] (KB-8-5) cells.; format: functional; method in brief: as §1
[18] = tested on: KB 3-1; test: Compound was tested for cytotoxic lethal concentration on R-ENBPI […] complexs in human drug sensitive (KB-3-1)cells. parentheses value indicates SEM; format: functional; settings: read-out: LC50 (the source's name); method in brief: as §2
[19] = tested on: KB; test: Compound was tested for coefficient of variation percent on R-ENBPI Ga(III) complex in multi drug resistant (KB-8-5) cells; NA=not applicable; format: functional, cell-based; settings: Homo sapiens; method in brief: as §1
[20] = tested on: KB; test: Compound was tested for cytotoxic lethal concentration on R-ENBPI Ga(III) complex in multi drug resistant (KB-8-5) cells; NA=not applicable; format: functional, cell-based; settings: Homo sapiens; method in brief: as §4
[21] = tested on: KB; test: Compound was tested for coefficient of variation percent on R-ENBPI Al(III) complex in multi drug resistant (KB-8-5) cells; NA=not applicable; format: functional, cell-based; settings: Homo sapiens; method in brief: as §1
[22] = tested on: KB 3-1; test: Compound was tested for cytotoxic lethal concentration on R-ENBPI Al(III) complexs in human drug sensitive (KB-3-1)cells. parentheses value indicates SEM; format: functional; settings: read-out: LC50 (the source's name); method in brief: as §2
[23] = tested on: KB; test: Compound was tested for dependency on R-ENBPI Al(III) complex in multi drug resistant (KB-8-5) cells; NA=not applicable; format: functional, cell-based; settings: Homo sapiens; method in brief: as §1
[24] = tested on: KB; test: Compound was tested for cytotoxic lethal concentration on R-ENBPI Fe(III) complex in multi drug resistant (KB-8-5) cells; NA=not applicable; format: functional, cell-based; settings: Homo sapiens; method in brief: as §4
[25] = tested on: KB; test: Compound was tested for dependency on R-ENBPI Ga(III) complex in […] (KB-8-5) cells; NA=not applicable; format: functional, cell-based; method in brief: as §1

Row | SMILES | CV [1] | CC50 [3] | Dependency [4] | Dependency [5] | Dependency [6] | CC50 [7] | Dependency [8] | Dependency [12] | CC50 [13] | Dependency [15] | CC50 [16] | other results
1 | COc1cccc(/C=N/CCCN2CCN(CCC/N=C/c3cccc(OC)c3O)C2c2cccc(OC)c2O)c1O | inactive | 16.6 µM | inactive | 0.45 | 0.46 | < 27.5 µM | 0.68 | 0.36 | 24.2 µM | 0.41 | 9 µM | CC50 [2]: < 42.6 µM; CC50 [9]: 11.4 µM; Dependency [10]: 0.33; CC50 [11]: < 110 µM; CC50 [14]: > 100 µM; Dependency [17]: 0.39
2 | COc1cc(O)c(/C=N/CCCN2CCN(CCC/N=C/c3c(O)cc(OC)cc3OC)C2c2c(O)cc(OC)cc2OC)c(OC)c1 | inactive | 63.8 µM | inactive | 0.34 | 0.39 | > 100 µM | 0.23 | 0.38 | 61.8 µM | 0.38 | < 1.1 µM | CC50 [18]: 3.7 µM; CV [19]: inactive; LC50 [20]: inactive; CV [21]: inactive; CC50 [22]: < 1.4 µM; Dependency [23]: inactive; LC50 [24]: inactive; Dependency [25]: inactive
